Results on three molecules are retold here after PMC7612733 (Biochemistry, 2022).

Changes are numbered by the printed parent chain.

The target of one series is T1, wt horcolin (Hordeum vulgare, UniProt Q5U9T2).
T1 sequence (Q5U9T2 1-146): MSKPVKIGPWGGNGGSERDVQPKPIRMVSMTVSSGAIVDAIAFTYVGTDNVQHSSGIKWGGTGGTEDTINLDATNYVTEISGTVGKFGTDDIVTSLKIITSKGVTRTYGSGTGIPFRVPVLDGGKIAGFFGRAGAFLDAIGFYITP
The experiment in a line: 1H-15N HSQC-detected NMR titration with TITAN 2D lineshape modeling, wt horcolin. Type of series: binding, Hordeum vulgare (barley).

For the next series, the target named is T2, D138A horcolin (Hordeum vulgare, UniProt Q5U9T2, D138A).
T2 sequence (Q5U9T2 1-146 D138A): T1 sequence (Q5U9T2 1-146) with D138A
Type of series: binding, Hordeum vulgare (barley). The method in brief: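 Uniformly 15N-labelled, C-terminally His-tagged D138A horcolin was expressed in E. coli BL21(DE3) in M9 medium and purified on Ni-NTA. Samples were in 25 mM Tris, 50 mM NaCl, 1 mM EDTA, 0.03% NaN3, 10% D2O, pH 7.4. 1H-15N HSQC spectra were recorded at 18 methyl-α-D-mannose concentrations from 0 to 167 mM. Lineshapes of 14 residues were globally fitted in TITAN; errors are SD of 100 bootstrap replicas.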

In the next series the target is T3, D39A horcolin (Hordeum vulgare, UniProt Q5U9T2, D39A).
T3 sequence (Q5U9T2 1-146 D39A): T1 sequence (Q5U9T2 1-146) with D39A
Type of series: binding, Hordeum vulgare (barley). The method in brief:
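15N-labelled D39A horcolin carried a C-terminal His tag, was expressed in E. coli BL21(DE3) in M9 medium and purified by Ni-NTA. NMR buffer was pH 7.4: 25 mM Tris, 50 mM NaCl, 1 mM EDTA, 0.03% NaN3, 10% D2O. HSQC spectra were taken over 21 methyl-α-D-mannose points from 0 to 914 mM. Sixteen residues were globally lineshape-fitted in TITAN; errors are SD of 100 bootstraps.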

The series “crystal structure” deals with the molecule itself. The series can be described thus: crystal structure.
For a further series, the target named is HIV gp120. The note with it: read-out: equilibrium dissociation constant (Kd); cited from earlier work.
Another series relates to HIV-1. The note with it: cited from earlier work.

Consider `CO[C@H]1O[C@H](CO)[C@@H](O)[C@H](O)[C@@H]1O` [mannose, methyl-α-D-mannose], for which the koff1 result on wt horcolin (CBS1, wt horcolin, sequential model) was “(2.4 ± 0.2) x 10^3 s^-1”; on D39A horcolin (CBS1 only, D39A horcolin, two-state model) it was “(16.4 ± 0.7) x 10^3 s^-1”. The kon1 entry at wt horcolin (CBS1, wt horcolin, sequential model, from koff and Kd) is listed as “(1.19 ± 0.08) x 10^5 M^-1s^-1”; at D39A horcolin (CBS1 only, D39A horcolin, from koff and Kd) it was “(2.9 ± 0.1) x 10^5 M^-1s^-1”. Moreover, the koff2 entry at wt horcolin (CBS2, wt horcolin, sequential model) is given as “(2.5 ± 0.1) x 10^3 s^-1”; on D138A horcolin (CBS2 only, D138A horcolin, two-state model), “(5.0 ± 0.4) x 10^3 s^-1”. Moreover, the kon2 result on wt horcolin (CBS2, wt horcolin, sequential model, from koff and Kd) was “(5.3 ± 0.2) x 10^5 M^-1s^-1”; on D138A horcolin (CBS2 only, D138A horcolin, from koff and Kd), “(1.6 ± 0.1) x 10^6 M^-1s^-1”. Further, the Kd on wt horcolin (Kd1, CBS1, wt horcolin, two-binding-site non-cooperative (NC) model, cluster of four residues) came to 59 ± 2 mM; at wt horcolin (Kd1, CBS1, wt horcolin, two-site sequential binding model, 25 °C, pH 7.4), 19.9 ± 0.1 mM; at wt horcolin (Kd2, CBS2, wt horcolin, two-binding-site non-cooperative (NC) model, cluster of four residues), 7.7 ± 0.1 mM; on wt horcolin (Kd2, CBS2, wt horcolin, two-site sequential binding model, 25 °C, pH 7.4), 4.71 ± 0.02 mM; at D138A horcolin, 3.2 ± 0.3 mM; at D39A horcolin, 55.6 ± 0.2 mM. In addition, the “binding free energy difference ΔΔG^0 between CBS2 and CBS1” value on wt horcolin (wt horcolin) was 0.85 kcal/mol. Besides, the “fold higher affinity for CBS2 than CBS1” value at wt horcolin (wt horcolin, sequential model) is recorded as 4.2 fold. On D138A horcolin, the “fold increase of koff at CBS2, D138A versus wt” value was found to be 2 fold. On D138A horcolin, the “fold increase of kon at CBS2, D138A versus wt” value was determined as 3 fold. Further, at D39A horcolin, the “fold increase of koff at CBS1, D39A versus wt” value came out at 7 fold. For the same molecule, the “fold increase of kon at CBS1, D39A versus wt” value on D39A horcolin amounted to 2.4 fold. The “ΔΔG^0 between the two single-site binding events” value on D39A horcolin (D138A (CBS2) versus D39A (CBS1) horcolin) stood at 1.7 kcal/mol. In addition, the “factor of difference in koff between single-binding-site mutants” value on D39A horcolin (D138A versus D39A horcolin) is reported as 3.3. In addition, at D39A horcolin (D138A versus D39A horcolin), the “fold difference in kon between single-binding-site mutants” value is 5.3 fold.

B1: horcolin (natural protein, Hordeum vulgare (barley))
chain: T1 sequence (Q5U9T2 1-146)
Turning to B1, the “stoichiometry N” value in the series “crystal structure” worked out at 2.

B2: horcolin: dimeric mannose-specific jacalin-related lectin from Hordeum vulgare (barley), 146 amino acids per protomer (protein)
chain: T1 sequence (Q5U9T2 1-146)
For the molecule B2, the Kd at HIV gp120 is 14.4 nM. Further, the HIV-1 neutralization result with HIV-1 was “has the ability to neutralize HIV-1”.
